One series addresses T1, Neuropeptide S receptor (Homo sapiens, UniProt Q6W5P4).
T1 sequence (Q6W5P4 whole entry): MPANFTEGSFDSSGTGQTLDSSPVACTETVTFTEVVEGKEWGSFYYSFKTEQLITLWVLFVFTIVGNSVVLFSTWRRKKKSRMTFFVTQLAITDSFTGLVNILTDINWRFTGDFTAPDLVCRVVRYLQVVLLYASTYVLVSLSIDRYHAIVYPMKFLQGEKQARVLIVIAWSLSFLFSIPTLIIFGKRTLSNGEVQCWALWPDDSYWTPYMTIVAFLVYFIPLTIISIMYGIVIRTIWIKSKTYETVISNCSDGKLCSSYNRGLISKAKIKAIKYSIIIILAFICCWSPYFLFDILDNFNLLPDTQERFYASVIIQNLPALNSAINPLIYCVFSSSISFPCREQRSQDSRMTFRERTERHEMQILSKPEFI
Briefly: Antagonist activity at human recombinant GPR154 receptor expressed in HEK293 cells assessed as inhibition of neuropeptide S-induced increase of intracellular calcium level by FLIPR assay. The series is classed as functional, cell-based. In outline:
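Transient expression of human GPR154 in HEK293; cells seeded 18.000/well, 24 h at 37 °C, 5% CO₂. Fluo-4-AM loading 1 h at 37 °C, HBSS wash. Calcium rise evoked by EC₈₀ Neuropeptide S, read by FLIPR; response normalised to 30 nM NPS maximum (max minus min RFU); pIC₅₀ by nonlinear regression.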
(Calcium assays in cells follow changes in intracellular calcium, usually with a dye or a luminescent sensor.)

Series [1] can be described thus: Bioavailability in rat at 1 mg/kg, po. The series is classed as ADME, organism-based. The settings on record: in vivo. In outline: (§1)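 Rat, single oral 1 mg/kg in 5% DMSO + 0.5% HPMC in water; blood sampled for clearance, half-life, distribution volume and oral bioavailability.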
A further series deals with Cytochrome P450 2C19 (Homo sapiens, UniProt P33261). Briefly: Inhibition of CYP2C19. It counts as ADME.
Cytochrome P450 2C19, sequence (P33261 whole entry): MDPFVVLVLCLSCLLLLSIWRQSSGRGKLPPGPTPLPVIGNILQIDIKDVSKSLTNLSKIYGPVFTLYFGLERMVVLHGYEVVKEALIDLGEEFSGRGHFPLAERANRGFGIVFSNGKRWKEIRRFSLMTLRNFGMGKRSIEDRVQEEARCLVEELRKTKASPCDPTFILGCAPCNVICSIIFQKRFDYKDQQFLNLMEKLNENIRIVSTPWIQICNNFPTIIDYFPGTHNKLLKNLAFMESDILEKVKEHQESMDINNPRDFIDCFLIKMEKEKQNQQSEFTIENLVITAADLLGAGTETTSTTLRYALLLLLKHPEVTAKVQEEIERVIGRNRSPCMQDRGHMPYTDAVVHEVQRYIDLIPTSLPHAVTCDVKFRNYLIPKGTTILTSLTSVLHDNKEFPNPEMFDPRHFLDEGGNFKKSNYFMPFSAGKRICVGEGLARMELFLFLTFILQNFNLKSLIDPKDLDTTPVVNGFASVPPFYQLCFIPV
Another series deals with Cytochrome P450 2C9 (Homo sapiens, UniProt P11712). Briefly: Inhibition of CYP2C9. The series is classed as ADME.
Cytochrome P450 2C9, sequence (P11712 whole entry): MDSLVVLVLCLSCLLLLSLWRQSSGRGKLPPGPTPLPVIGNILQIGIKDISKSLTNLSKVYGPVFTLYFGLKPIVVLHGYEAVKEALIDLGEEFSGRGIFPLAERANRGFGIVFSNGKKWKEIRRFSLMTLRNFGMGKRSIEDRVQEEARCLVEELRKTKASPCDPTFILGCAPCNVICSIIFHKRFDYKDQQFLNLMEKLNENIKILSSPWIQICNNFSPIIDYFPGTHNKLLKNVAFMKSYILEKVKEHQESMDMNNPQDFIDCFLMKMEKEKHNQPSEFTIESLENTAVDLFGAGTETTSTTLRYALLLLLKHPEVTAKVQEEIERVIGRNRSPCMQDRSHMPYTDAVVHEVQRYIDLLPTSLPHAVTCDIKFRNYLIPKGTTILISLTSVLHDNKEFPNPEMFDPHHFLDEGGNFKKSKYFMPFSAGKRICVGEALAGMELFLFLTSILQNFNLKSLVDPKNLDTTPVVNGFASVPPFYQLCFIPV
In another series the target is Cytochrome P450 3A4 (Homo sapiens, UniProt P08684). Briefly: Inhibition of CYP3A4. The series is classed as ADME.
Cytochrome P450 3A4, sequence (P08684 whole entry): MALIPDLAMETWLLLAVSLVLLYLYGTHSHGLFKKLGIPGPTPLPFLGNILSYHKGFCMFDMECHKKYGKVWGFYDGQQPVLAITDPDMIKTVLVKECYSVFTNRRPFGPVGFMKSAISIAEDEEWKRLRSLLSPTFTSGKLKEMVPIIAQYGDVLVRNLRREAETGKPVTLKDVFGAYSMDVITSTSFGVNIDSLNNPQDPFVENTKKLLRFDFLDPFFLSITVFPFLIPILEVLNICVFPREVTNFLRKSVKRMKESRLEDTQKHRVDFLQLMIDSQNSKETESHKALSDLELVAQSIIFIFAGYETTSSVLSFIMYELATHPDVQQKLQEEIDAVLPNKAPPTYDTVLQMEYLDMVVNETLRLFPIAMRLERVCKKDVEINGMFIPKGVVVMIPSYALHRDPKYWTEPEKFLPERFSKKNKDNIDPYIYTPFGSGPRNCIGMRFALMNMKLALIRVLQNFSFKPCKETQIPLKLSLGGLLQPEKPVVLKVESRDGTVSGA
A short description of series [2]: Half life in rat at 1 mg/kg, po. It counts as ADME, organism-based. Also noted: dose 1 mg/kg, route oral. The conditions noted are these: in vivo. In outline: as §1
Series [3] is described as follows: Ratio of drug level in brain to blood in rat at 1 mg/kg, po. The series is classed as ADME, organism-based. The arrangement: dose 1 mg/kg, route oral. Summed up:
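Rats received a single oral dose of 1 mg/kg, formulated in 5% DMSO + 0.5% HPMC in water. Drug levels were measured in blood and brain, and the brain/blood ratio was calculated from them. The work followed European directive 86/609/EEC.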

The subject of series [4] is Liver microsomes. As to the kind of experiment: Intrinsic clearance in rat liver microsomes assessed per gram of protein. It counts as ADME, Microsome. A general note: Liver microsomes are vesicles of endoplasmic reticulum, rich in cytochrome P450 enzymes.
The next series concerns Rattus norvegicus. As to the kind of experiment: Volume of distribution in rat at 1 mg/kg, po. It counts as ADME, organism-based. Also noted: dose 1 mg/kg, route oral. The settings on record: in vivo. In outline:
as §1

Series [5] deals with Liver microsomes. As to the kind of experiment: Intrinsic clearance in human liver microsomes assessed per gram of protein. The series is classed as ADME, Microsome.
The nature of series [6]: Clearance in rat blood at 1 mg/kg, po. It counts as ADME, organism-based. The arrangement: dose 1 mg/kg, route oral. Summed up:
as §1

Another series deals with Cytochrome P450 2D6 (Homo sapiens, UniProt P10635). As to the kind of experiment: Inhibition of CYP2D6. The series is classed as ADME.
Cytochrome P450 2D6, sequence (P10635 whole entry): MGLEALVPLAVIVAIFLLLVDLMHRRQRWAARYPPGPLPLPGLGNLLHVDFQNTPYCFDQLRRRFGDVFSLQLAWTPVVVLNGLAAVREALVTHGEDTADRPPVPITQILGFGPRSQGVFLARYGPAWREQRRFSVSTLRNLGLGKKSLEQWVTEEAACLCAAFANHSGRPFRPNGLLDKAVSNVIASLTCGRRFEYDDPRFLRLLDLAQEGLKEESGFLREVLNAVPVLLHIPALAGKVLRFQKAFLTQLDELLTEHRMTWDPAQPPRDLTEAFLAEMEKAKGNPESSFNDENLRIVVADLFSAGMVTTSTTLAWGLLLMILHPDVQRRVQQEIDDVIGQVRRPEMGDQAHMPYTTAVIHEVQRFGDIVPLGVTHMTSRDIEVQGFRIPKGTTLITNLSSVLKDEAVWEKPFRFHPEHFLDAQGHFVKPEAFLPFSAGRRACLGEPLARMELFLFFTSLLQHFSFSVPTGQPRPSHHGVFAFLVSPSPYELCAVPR
Another series concerns the target T2, Cytochrome P450 1A2 (Homo sapiens, UniProt P05177).
T2 sequence (P05177 whole entry): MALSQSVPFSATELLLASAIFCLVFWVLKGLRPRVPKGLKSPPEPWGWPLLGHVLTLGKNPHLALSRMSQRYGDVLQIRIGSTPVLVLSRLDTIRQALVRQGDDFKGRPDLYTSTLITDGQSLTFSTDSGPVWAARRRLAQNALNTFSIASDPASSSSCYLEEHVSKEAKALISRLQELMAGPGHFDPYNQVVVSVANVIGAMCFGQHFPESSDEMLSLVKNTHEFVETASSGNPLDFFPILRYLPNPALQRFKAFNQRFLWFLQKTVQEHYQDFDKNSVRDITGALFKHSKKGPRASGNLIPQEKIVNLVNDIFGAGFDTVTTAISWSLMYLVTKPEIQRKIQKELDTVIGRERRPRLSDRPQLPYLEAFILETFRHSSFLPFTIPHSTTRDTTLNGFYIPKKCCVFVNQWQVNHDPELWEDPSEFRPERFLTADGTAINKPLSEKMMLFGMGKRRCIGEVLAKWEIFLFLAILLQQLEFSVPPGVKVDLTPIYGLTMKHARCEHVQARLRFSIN
As to the kind of experiment: Inhibition of CYP1A2. The series is classed as ADME.

pIC50: −log10 of the molar value. Where only a bound is given, the exact number is not on record here.

On to `O=C(Nc1ccccc1C(=O)N1CCCCC1)c1ccc(-c2ccccc2)o1`, for which, on Neuropeptide S receptor, the pIC50 was 7.50.

In the case of `O=C(Nc1ccccc1C(=O)N1CCCCC1)c1ccc(-c2ccccc2)[nH]1`, the pIC50 at Neuropeptide S receptor is less than 5.30.

Take `O=C(c1ccccc1N1Cn2c(ccc2-c2ccccc2)C1=O)N1CCCCC1`: in [1], the bioavailability amounted to 1%. The pIC50 is less than 5.30 against Cytochrome P450 2C19; less than 5.30 on Cytochrome P450 2C9; less than 5.30 against Cytochrome P450 3A4; less than 5.30 against Cytochrome P450 2D6; less than 5.30 against Cytochrome P450 1A2; 8.00 on Neuropeptide S receptor. Also, the half-life in [2] is 42 min. The Kp in series [3] came to 0.3. Moreover, the CL was found to be 26.3 mL/min/g in the series with Liver microsomes [4] and 6.9 mL/min/g in the series with Liver microsomes [5]. Also, the Vd with Rattus norvegicus is 2.4 L/kg. The same compound returned a CL/F in [6] of 69 mL/min/kg.

Turning to `O=C(Nc1ccccc1C(=O)N1CCCCC1)c1cccc(-c2ccccc2)c1`, at Neuropeptide S receptor, the pIC50 was 6.60.

Regarding `O=C(c1ccccc1N1CCn2c(ccc2-c2ccccc2)C1=O)N1CCCCC1`, the pIC50 at Neuropeptide S receptor is less than 5.30.

On to `O=C(c1ccccc1N1CCCn2c(ccc2-c2ccccc2)C1=O)N1CCCCC1`, for which the pIC50 at Neuropeptide S receptor is less than 5.30.

In the case of `O=C(Nc1ccccc1C(=O)N1CCCCC1)c1cccc(-c2ccccc2)n1`, the pIC50 at Neuropeptide S receptor is 7.70.

For `O=C(NCc1ccccc1)N1CCN2C(=O)OC(c3ccccc3)(c3ccccc3)C2C1` (stereo unspecified), at Neuropeptide S receptor, the pIC50 was 8.70.

On to `O=C(Nc1ccccc1C(=O)N1CCCCC1)c1ccc(-c2ccccc2)s1`, for which the pIC50 on Neuropeptide S receptor is 6.10.

The pIC50 is the IC50 on a negative log10 scale, so that one unit is a factor of ten. As a reminder, the bioavailability is dose-corrected exposure relative to a reference, in per cent. A lower bioavailability goes with poor availability. The term half-life denotes the time needed for the level to fall by half in the phase considered. The term Kp denotes tissue or fluid exposure divided by exposure in the circulation. A word on the CL/F: it is clearance divided by bioavailability, as obtained after extravascular dosing.
